Results from ChEMBL document CHEMBL1759862, “Tricyclic compounds containing nonenolizable cyano enones. A novel class of highly potent anti-inflammatory and cytoprotective agents” (J Med Chem, 2011).
Activity calls are given as the source filed them. No cut-off for these calls is given here.

Key:
[1] = target: NAD(P)H dehydrogenase [quinone] 1 (Mus musculus) (UniProt Q64669); assay: Induction of NQO1 activity in mouse Hepa-1c1c7 cells after 48 hrs; assay type: cell-based
[2] = Antiinflammatory activity in CD-1 mouse Macrophage assessed as inhibition of IFN-gamma induced NO production after 48 hrs by Griess reaction; assay type: functional, cell-based
[3] = Cytotoxicity against CD-1 mouse macrophages at 10 uM; assay type: cell-based; conditions: macrophage
RAW264.7 [4] = assay: Antiinflammatory activity in mouse RAW264.7 cells assessed as inhibition of IFN-gamma induced NO production after 24 hrs by Griess reaction; assay type: functional, cell-based
Summary of the method: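 RAW 264.7 cells exposed to serial concentrations of compound together with IFN-γ (10 ng/mL) for 24 h; NO in supernatants quantified by Griess reaction. IC50 tested over 0.1 pM to 10 μM in 10-fold steps; values averaged from two separate experiments.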

RAW264.7 [5] = assay: Induction of HO-1 expression in mouse RAW264.7 cells at 10 nM after 6 hrs by Western blotting; assay type: functional, cell-based
Summary of the method: (§1)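 RAW 264.7 macrophages were exposed to compound at 10–100 nM for 6 h. HO-1 protein was detected by Western blot of total cell lysates.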

RAW264.7 [6] = assay: Induction of HO-1 expression in mouse RAW264.7 cells at 100 nM after 6 hrs by Western blotting; assay type: functional, cell-based; summary of the method: as §1
RAW264.7 [7] = assay: Induction of HO-1 expression in mouse RAW264.7 cells at 30 nM after 6 hrs by Western blotting; assay type: functional, cell-based
Summary of the method: (§2)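 RAW cells treated with compound for 6 h (30–300 nM range); HO-1 detected in total cell lysates by Western blot.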

RAW264.7 [8] = assay: Induction of HO-1 expression in mouse RAW264.7 cells at 300 nM after 6 hrs by Western blotting; assay type: functional, cell-based; summary of the method: as §2
[9] = Mus musculus, CD-1, Macrophage, 48 h

NAD(P)H dehydrogenase [quinone] 1 (Mus musculus), sequence (Q64669 whole entry): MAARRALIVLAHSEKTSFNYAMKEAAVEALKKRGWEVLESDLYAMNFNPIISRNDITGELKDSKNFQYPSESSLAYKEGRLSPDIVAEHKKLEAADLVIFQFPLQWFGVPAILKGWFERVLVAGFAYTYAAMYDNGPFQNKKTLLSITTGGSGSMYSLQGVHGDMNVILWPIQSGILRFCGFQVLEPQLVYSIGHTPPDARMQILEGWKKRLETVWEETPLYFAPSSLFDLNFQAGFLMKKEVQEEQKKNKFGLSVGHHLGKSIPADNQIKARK

| SMILES | Activity [3] | IC50 (RAW264.7 [4]; Mus musculus, RAW264.7, 24 h) | also measured |
| --- | --- | --- | --- |
| CC1(C)C(=O)C(C#N)=C[C@@]2(C)C3=CC(=O)C=C[C@@]3(C)CC[C@H]12 | Non-toxic | – | CD [1]: 140 nM; IC50 [2, 9]: 58 nM |
| CC1(C)C(=O)C(C#N)=C[C@@]2(C)C3=CC(=O)C(C#N)=C[C@@]3(C)CC[C@H]12 | Non-toxic | – | CD [1]: 19 nM; IC50 [2, 9]: 1.3 nM |
| CC1(C)C(=O)C(C#N)=C[C@@]2(C)C3=CC(=O)CC[C@@]3(C)CC[C@H]12 | Non-toxic | – | IC50 [2, 9]: 26 nM |
| C#C[C@]12C=C(C#N)C(=O)C=C1[C@@]1(C)C=C(C#N)C(=O)C(C)(C)[C@@H]1CC2 [listing 1 of 2 here] | – | – | IC50 (RAW264.7 [4]; raw264.7): 3 nM |
| CC1(C)C(=O)C(C#N)=C[C@]2(C)C3=CC(=O)C(C#N)=C[C@]3(C)CC[C@@H]12 [listing 1 of 2 here] | – | – | IC50 ([2]; macrophage): 14 nM |
| C#C[C@]12C=C(C#N)C(=O)C=C1[C@@]1(C)C=C(C#N)C(=O)C(C)(C)[C@@H]1CC2 [listing 2 of 2 here] | – | – | CD [1]: 2.7 nM; Activity (RAW264.7 [5]): Active; Activity (RAW264.7 [6]): Active |
| CC1(C)C(=O)C(C#N)=C[C@]2(C)C3=CC(=O)C(C#N)=C[C@]3(C#C[Si](C)(C)C)CC[C@@H]12 | – | – | CD [1]: 3 nM; Activity (RAW264.7 [5]): Active; Activity (RAW264.7 [6]): Active |
| CC1(C)C(=O)C(C#N)=C[C@]2(C)C3=CC(=O)C(C#N)=C[C@]3(C)CC[C@@H]12 [listing 2 of 2 here] | – | – | CD [1]: 150 nM |
| CC1(C)C(=O)C(C#N)=C[C@]2(C)C3=CC(=O)C=C[C@]3(C)CC[C@@H]12 | – | – | CD [1]: 170 nM |
| CC1(C)C(=O)C(C#N)=C[C@]2(C)C3=CC(=O)C(C#N)=C[C@]3(C#C[Si](C)(C)C(C)(C)C)CCC12 (mixture of isomers) | – | 80 nM | CD [1]: 150 nM |
| CC1(C)C(=O)C(C#N)=C[C@]2(C)C3=CC(=O)CCCC3(F)CC[C@@H]12 (mixture of isomers) | – | 360 nM | – |
| CC1(C)C(=O)C(C#N)=C[C@]2(C)C3=CC(=O)C(C#N)=C[C@]3(C#Cc3nccs3)CCC12 (mixture of isomers) | – | 10 nM | Activity (RAW264.7 [7]): Active; CD [1]: 35 nM; Activity (RAW264.7 [8]): Active |
| CC1(C)C(=O)C(C#N)=C[C@]2(C)C3=CC(=O)C(C(N)=O)=C[C@]3(C)CC[C@@H]12 (racemic) | Non-toxic | – | – |
| CC(=O)O[C@@H]1CCC=C2[C@@]3(C)C=C(C#N)C(=O)C(C)(C)[C@@H]3CC[C@]21C (racemic) | Non-toxic | – | – |
| CC1(C)C(=O)C(C#N)=C[C@]2(C)C3=CCC[C@@H](O)[C@]3(C)CC[C@@H]12 (racemic) | Non-toxic | – | – |
| CC1(C)C(=O)C(C#N)=C[C@]2(C)C3=CC(=O)C[C@@H](O)[C@]3(C)CC[C@@H]12 (racemic) | Non-toxic | – | – |
| COC(=O)C#C[C@]12C=C(C#N)C(=O)C=C1[C@@]1(C)C=C(C#N)C(=O)C(C)(C)[C@@H]1CC2 (racemic) | – | 20 nM | Activity (RAW264.7 [7]): Active; CD [1]: 85 nM; Activity (RAW264.7 [8]): Active |
| CC1(C)C(=O)C(C#N)=C[C@]2(C)C3=CC(=O)CC[C@]3(CO)CC[C@@H]12 (racemic) | – | 350 nM | – |
| CC1(C)C(=O)C(C#N)=C[C@]2(C)C3=CC(=O)CC[C@]3(CO[Si](C)(C)C(C)(C)C)CC[C@@H]12 (racemic) | – | 480 nM | – |

| SMILES | Activity [3] | IC50 (RAW264.7 [4]; Mus musculus, RAW264.7, 24 h) | also measured |
| --- | --- | --- | --- |
| CC1(C)C(=O)C(C#N)=C[C@]2(C)C3=CC(=O)C(C#N)=C[C@]3(C#CC(=O)O)CC[C@@H]12 (racemic) | – | 100 nM | CD [1]: 150 nM |
| C#CC#C[C@]12C=C(C#N)C(=O)C=C1[C@@]1(C)C=C(C#N)C(=O)C(C)(C)[C@@H]1CC2 (racemic) | – | 3 nM | Activity (RAW264.7 [7]): Active; Activity (RAW264.7 [8]): Active |
| CC1(C)C(=O)C(C#N)=C[C@]2(C)C3=CC(=O)CC[C@]3(C=O)CC[C@@H]12 (racemic) | – | 83 nM | – |
| CC(C)(C)OC(=O)NC[C@]12CCC(=O)C=C1[C@@]1(C)C=C(C#N)C(=O)C(C)(C)[C@@H]1CC2 (racemic) | – | 64 nM | – |
| CC1(C)C(=O)C(C(=O)O)=C[C@]2(C)C3=CC(=O)C(C#N)=C[C@]3(C)CC[C@@H]12 (racemic) | Non-toxic | – | IC50 [2, 9]: > 600 nM |
| CC1(C)C(=O)C(C#N)=C[C@]2(C)C3=CC(=O)CC[C@]3(C#N)CC[C@@H]12 (racemic) | – | 64 nM | – |
| COC(=O)C1=C[C@]2(C)C3=CC(=O)C(C#N)=C[C@]3(C)CC[C@H]2C(C)(C)C1=O (racemic) | Non-toxic | – | IC50 [2, 9]: > 60 nM |
| CC(=O)OC[C@]12CCC(=O)C=C1[C@@]1(C)C=C(C#N)C(=O)C(C)(C)[C@@H]1CC2 (racemic) | – | 85 nM | – |
| CC1(C)C(=O)C(C#N)=C[C@]2(C)C3=CC(=O)CC[C@]3(C)CC[C@@H]12 (racemic) | Non-toxic | 57 nM | IC50 [2, 9]: 19 nM |
| COC(=O)[C@]12CCC(=O)C=C1[C@@]1(C)C=C(C#N)C(=O)C(C)(C)[C@@H]1CC2 (racemic) | – | 290 nM | – |
| CC1(C)C(=O)C(C#N)=C[C@]2(C)C3=CC(=O)CC[C@]3(C(=O)OCOCC[Si](C)(C)C)CC[C@@H]12 (racemic) | – | 150 nM | – |
| CC1(C)C(=O)C(C#N)=C[C@]2(C)C3=CC(=O)CC[C@]3(C(=O)O)CC[C@@H]12 (racemic) | – | 83 nM | – |
| CC1(C)C(=O)C(C#N)=C[C@]2(C)C3=CC(=O)CC[C@]3(C(N)=O)CC[C@@H]12 (racemic) | – | > 10000 nM | – |
| COC[C@]12CCC(=O)C=C1[C@@]1(C)C=C(C#N)C(=O)C(C)(C)[C@@H]1CC2 (racemic) | – | 40 nM | – |
| CC1(C)C(=O)C(C#N)=C[C@]2(C)C3=CC(=O)CC[C@]3(CN)CC[C@@H]12 (racemic) | – | 240 nM | – |
| CC[C@]12CCC(=O)C=C1[C@@]1(C)C=C(C#N)C(=O)C(C)(C)[C@@H]1CC2 (racemic) | – | 80 nM | – |
| C#C[C@]12CCC(=O)C=C1[C@@]1(C)C=C(C#N)C(=O)C(C)(C)[C@@H]1CC2 (racemic) | – | 83 nM | – |
| CC1(C)C(=O)C(C#N)=C[C@]2(C)C3=CC(=O)C(C#N)=C[C@]3(C#N)CC[C@@H]12 (racemic) | – | 115 nM | – |
| CC1(C)C(=O)C(C#N)=C[C@]2(C)C3=CC(=O)C(C#N)=C[C@]3(C#Cc3nccn3COCC[Si](C)(C)C)CC[C@@H]12 (racemic) | – | 35 nM | Activity (RAW264.7 [7]): Active |

| SMILES | Activity [3] | IC50 (RAW264.7 [4]; Mus musculus, RAW264.7, 24 h) | also measured |
| --- | --- | --- | --- |
| CC1(C)C(=O)C(C#N)=C[C@]2(C)C3=CC(=O)C(C#N)=C[C@]3(C#Cc3ncc[nH]3)CC[C@@H]12 (racemic) | – | 400 nM | – |
| Cc1csc(C#C[C@]23C=C(C#N)C(=O)C=C2[C@@]2(C)C=C(C#N)C(=O)C(C)(C)[C@@H]2CC3)n1 (racemic) | – | 20 nM | Activity (RAW264.7 [7]): Active; Activity (RAW264.7 [8]): Active |
| CC1(C)C(=O)C(C#N)=C[C@]2(C)C3=CC(=O)C(C#N)=C[C@]3(C#Cc3ccccc3)CC[C@@H]12 (racemic) | – | 50 nM | Activity (RAW264.7 [7]): Active; Activity (RAW264.7 [8]): Active |
| CC#C[C@]12C=C(C#N)C(=O)C=C1[C@@]1(C)C=C(C#N)C(=O)C(C)(C)[C@@H]1CC2 (racemic) | – | 5 nM | CD [1]: 7.5 nM |
| CCC#C[C@]12C=C(C#N)C(=O)C=C1[C@@]1(C)C=C(C#N)C(=O)C(C)(C)[C@@H]1CC2 (racemic) | – | 20 nM | – |
| CC1(C)C(=O)C(C#N)=C[C@]2(C)C3=CC(=O)C(C#N)=C[C@]3(C#C[Si](C)(C)C)CC[C@@H]12 (racemic) | – | 3 nM | – |
| CC[C@]12C=C(C#N)C(=O)C=C1[C@@]1(C)C=C(C#N)C(=O)C(C)(C)[C@@H]1CC2 (racemic) | – | 10 nM | Activity (RAW264.7 [7]): Active; CD [1]: 18 nM |
| C=C[C@]12C=C(C#N)C(=O)C=C1[C@@]1(C)C=C(C#N)C(=O)C(C)(C)[C@@H]1CC2 (racemic) | – | 10 nM | Activity (RAW264.7 [7]): Active; CD [1]: 30 nM |
| CC(=O)O[C@@H]1CC(=O)C=C2[C@@]3(C)C=C(C#N)C(=O)C(C)(C)[C@@H]3CC[C@]21C (racemic) | Non-toxic | – | – |
| CC1(C)C(=O)C(C#N)=C[C@]2(C)C3=CC(=O)C(C(=O)O)=C[C@]3(C)CC[C@@H]12 (racemic) | Non-toxic | – | – |
| COC(=O)C1=C[C@]2(C)CC[C@H]3C(C)(C)C(=O)C(C#N)=C[C@]3(C)C2=CC1=O (racemic) | Non-toxic | – | – |
| CC1(C)C(=O)C(C#N)=C[C@]2(C)C3=CC(=O)C(C#N)=C[C@]3(C)CC[C@@H]12 (racemic) | Non-toxic | 23 nM | IC50 ([2]; macrophage): 2.1 nM |
| CC1(C)C(=O)C(C#N)=C[C@]2(C)C3=CC(=O)C(C#N)=C[C@]3(C#CC#N)CC[C@@H]12 (racemic) | – | 4 nM | Activity (RAW264.7 [7]): Active |
| CC1(C)C(=O)C(C#N)=C[C@]2(C)C3=CC(=O)C=C[C@]3(C)CC[C@@H]12 (racemic) [listing 1 of 2 here] | Non-toxic | 87 nM | – |
| CC1(C)C(=O)C(C#N)=C[C@]2(C)C3=CC(=O)C=C[C@]3(C)CC[C@@H]12 (racemic) [listing 2 of 2 here] | – | – | CD [1]: 160 nM |
| COC(=O)[C@]12CCC(C)(C)C[C@H]1[C@H]1C(=O)C=C3[C@@]4(C)C=C(C#N)C(=O)C(C)(C)[C@@H]4CC[C@@]3(C)[C@]1(C)CC2 [BARDOXOLONE METHYL] | Non-toxic | – | IC50 [2, 9]: 0.2 nM |
| C[C@@H]1C[C@H]2[C@@H]3CCC4=CC(=O)C=C[C@]4(C)[C@@]3(F)[C@@H](O)C[C@]2(C)[C@@]1(O)C(=O)CO [DEXAMETHASONE] | – | 20 nM | – |
| C[C@]12CCC(=O)C=C1CC[C@@H]1[C@@H]2[C@@H](O)C[C@@]2(C)[C@H]1CC[C@]2(O)C(=O)CO [HYDROCORTISONE] | Non-toxic | 61 nM | IC50 [2, 9]: 10 nM |
